Data: ChEMBL document CHEMBL4513216, “Probing the Open Global Health Chemical Diversity Library for Multistage-Active Starting Points for Next-Generation Antimalarials” (ACS Infect Dis, 2020)

Test: Toxicity liver stage against HepG2, at 10uM
Format: cell-based
Design: test concentration 10 uM, cell line HepG2-A16-CD81EGFP
Conditions: human, HepG2-A16-CD81EGFP cells; read-out: INHIBITION
Procedure, shortened: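 Uninfected HepG2-A16-CD81EGFP cells, 3 × 10^3 per well, 1536-well, plated on prespotted compound at 10 μM final, parasite-free screening media added to match infected plates; puromycin 10 μM positive, DMSO 0.5% negative; run in parallel with 48 h PbLuc assay at 37 °C, 5% CO2; viability by CellTiter-Glo luminescence, normalized to controls.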

SMILES | cytotoxicity at 10 µM
Cc1nn(C(=O)c2cccnc2)c(C)c1C | -8.62%
CNC(=O)NC(=O)C(NCc1cccs1)c1ccccc1 (stereo not drawn) | 6.75%
Cc1cc(=O)[nH]c(-n2nc(-c3ccccc3)cc2N)n1 | 5.71%
c1ccc2c(Cc3nnc([C@H]4CCNC4)o3)c[nH]c2c1 | -0.762%
CCN1Cc2cc3c(cc2NCCC1=O)OCO3 | -7.44%
Cc1ncc(CNC(C)(C)CO)c2cc(C(=O)c3ccc(Br)cc3)oc12 | 12.7%
COCC(=O)N1CCC2(CCC2NS(=O)(=O)c2ccccc2)CC1 (stereo not drawn) | 0.073%
O=C(c1ccc[nH]1)N1C[C@H](OCc2ccccn2)[C@H]2COC[C@H]21 | 0.238%
CC(C)Nc1nc(N2CCCC2)nc2c1CN(c1ncc(F)cn1)CC2 | 13.5%
O=C(c1ccnnc1)N1CC[C@H](OCC2CC2)[C@@H]1Cc1ccncc1 | -1.43%
CC(C)NC(=O)[C@@H](NC(=O)N1CCN(c2ccc(Cl)cc2)CC1)C(C)C | 34.9%
CCCN1CCN(C(=O)Cn2nc(C(F)(F)F)c(Br)c2C2CC2)CC1 | 2.2%
CCn1ncc(-c2cc(C(F)F)nc3sc(C(N)=O)c(N)c23)c1C | 10.3%
Cc1c(Cl)cccc1NC(=O)N1CCN(Cc2ccccn2)CC1 | -5.55%
CSc1ccc(-c2noc(CN(CC(C)C)CC(C)C)n2)cc1 | -3.7%
Cc1ccc([C@]2(O)CC[C@H]3CN(Cc4ccncc4)C[C@H]32)nc1 | -31.5%
CC(=O)N1C[C@@H](c2ccsc2)[C@@H]2CN(Cc3ccccc3C)CC[C@@H]21 | -5%
N#Cc1ccccc1OCCN1CCN(C(=O)C2CCCC2)CC1 | -52.1%
N#Cc1ncn(Cc2c(F)cccc2Cl)n1 | -3.94%
O=C(NCCn1ccnc1)C1COCC(=O)N1Cc1ccccc1 (stereo not drawn) | 8.19%
N#CCCN(CC(=O)Nc1ccc(Br)cc1Cl)Cc1cccnc1 | 11%
N#Cc1cc(F)ccc1NCC1CCN(S(=O)(=O)C(F)F)CC1 | 18.4%

SMILES | cytotoxicity at 10 µM
CC(CNC1CCN(c2ccccn2)CC1)Oc1ccc(F)cc1 (stereo not drawn) | 7.43%
CCNC(=O)C(C)NC(=O)Nc1ccccc1SC(F)(F)F (stereo not drawn) | -9.5%
COc1ccc(CNCc2c(C)nc3sc(C)cn23)c(OC)c1OC | -1.99%
COc1cc(C)sc1C(=O)NCCC(=O)N(C)Cc1ccccc1 | -8.78%
N#Cc1c(F)cccc1Nc1cnn(CC(N)=O)c1 | 6.25%
CCc1ccc(C2CCCN2C(=O)Cc2ccc(NC(C)=O)cc2)o1 (stereo not drawn) | -0.557%
Cc1cccn2c(=O)cc(CN3CCCC3Cn3cccn3)nc12 (stereo not drawn) | -4.55%
COCc1nc2cc(NCc3sc(C)nc3C)ccc2o1 | 29.1%
CNS(=O)(=O)c1cccc(C(C)NCc2ccc(F)cc2F)c1 (stereo not drawn) | 12.8%
Cc1ccc(C(=O)CN2C(=O)c3ccccc3CS2(=O)=O)c(C)c1 | 17.6%
CN(Cc1ccc(N(C)C)cc1)C(=O)CS(=O)(=O)c1ccc(Cl)cc1 | 22.2%
COc1ncccc1C(=O)NC1(c2cccc(F)c2)CCOCC1 | 10.9%
CN(Cc1ccc(Cl)s1)C(=O)Cn1nc(-c2ccc(F)cc2)oc1=O | -20.4%
COc1cccc(N2CCN(CCC(=O)NC3CCCCC3)CC2)c1 | -5.64%
CCOC(C)C(=O)Nc1ccc(Sc2nncn2C)c(Cl)c1 (stereo not drawn) | -1.37%
c1ccc(-n2nnnc2NCc2ccc3c(c2)OCO3)cc1 | 29.5%
CC(Nc1cnn(C)c(=O)c1Cl)c1ccc(F)cc1 (stereo not drawn) | 20.7%
CS(=O)(=O)c1cccc(C(=O)NCc2nc3cc(F)ccc3[nH]2)c1 | 12.2%
CNC(=O)CN1CCC(OCc2ccc(Cl)c(Cl)c2)CC1 | -14.4%
CCCc1noc(CN2CCOCC2C)n1 (stereo not drawn) | 6.3%
Cc1oc(-c2ccsc2)nc1CN1CCCC(c2ccnn2C)C1 (stereo not drawn) | 10.7%
CCC(C)NC(=O)c1cccc(CNCc2csc(C(C)C)n2)c1 (stereo not drawn) | 9.48%

SMILES | cytotoxicity at 10 µM
O=C(CN(CC(O)c1ccc(F)cc1)C1CC1)NCc1cccs1 (stereo not drawn) | 0.0428%
CCNC(=O)N(C)C1CCCc2nc(C)sc21 (stereo not drawn) | 12.2%
CCC(CCO)NS(=O)(=O)c1ccc(Br)cn1 (stereo not drawn) | 6.62%
Cc1csc(C2(NCc3nc(-c4ccco4)oc3C)CCCC2)n1 | 7.2%
O=C(Cc1ccccc1F)NCC1CCN(CCN2CCOCC2)C1 (stereo not drawn) | -47%
CC(CCN(C)C)NC(=O)c1cccc(C(F)(F)F)c1F (stereo not drawn) | -52.6%
Cc1csc([C@H]2C[C@@H]3CCN(Cc4cc(C)on4)C[C@H]3O2)n1 | -99.4%
Cn1ccnc1CN1CCC2(COCCN(S(=O)(=O)C3CC3)C2)C1 (stereo not drawn) | 12.7%
CCC1=NC2(CCC(C(=O)Nc3ccc(C)nc3)CC2)C(=O)N1C (stereo not drawn) | 8.79%
CC(=O)N1CCc2nc(-c3ccc(F)cc3)nc(NC(C)C)c2CC1 | -114%
CCN(CC)C1CCN(c2ncnc3c2CCN(C(=O)C2CC2)C3)C1 (stereo not drawn) | 1.52%
COc1ccc2cc(C3CN(C(=O)CN4CCCC4)CCO3)ccc2c1 (stereo not drawn) | -6.88%
CC(C)c1cc(N2CC[C@H](F)C2)n2nccc2n1 | -2.56%
Cc1ncsc1C(=O)N1CC[C@@]2(O)CCN(C(=O)N3CCCC3)C[C@H]2C1 | -14.2%
CN(CCCc1cnn(C)c1)Cc1cc2n(n1)CCCN(C)C2 | -0.857%
CCCn1cc(-c2cc(-c3cc(CC)n[nH]3)c(C#N)c(N)n2)c(C)n1 | -6.7%
Cc1cc2ccccc2n1CCC(=O)N1CCCC2(CC1)CNC(=O)O2 (stereo not drawn) | 3.5%
CCn1cc(CN2CCC(C3CCN(C)CC3)CC2)cc1C#N | -0.0399%
O=C1CC2(CCN(c3nccc(-c4cc(C(=O)O)ccn4)n3)CC2)CN1 | 2.16%
CCN1CC(NC(=O)Nc2nc(C)n(C(C)C)n2)CC1=O (stereo not drawn) | -5.58%
C[C@@H]1CCC[C@H](C)N1CC(=O)N1CCc2[nH]c(-c3ccccc3)nc2C1 | 4.02%
N#Cc1ccnc(N2CCC(NCCN3CCOCC3)CC2)c1 | -43.4%

SMILES | cytotoxicity at 10 µM
CCCn1cc(NC(=O)c2cccc(CN3CC[C@H](O)C3)c2)nn1 | -12.2%
Cc1c(CN2CCc3[nH]cnc3C2C2CC2)[nH]c2ccc(F)cc12 (stereo not drawn) | 10.8%
CSc1nnc(CC2CCN(C(=O)Cc3ccncc3)CC2)n1C | -46.7%
CC(C)N1CC2(CCCN(c3ccnc4ccccc34)C2)CCC1=O (stereo not drawn) | 8.62%
O=C1CN(Cc2cn(C3CCN(C4CSCCSC4)CC3)nn2)CCN1 | -48.8%
Cc1ccc(-c2nn(-c3cccc(F)c3)cc2CN(C)CCO)o1 | 11.6%
Cc1nc(N2CCCOC(Cn3cccn3)C2)c2sccc2n1 (stereo not drawn) | 35.5%
Cc1ccccc1N1CC(C)N(C(=O)CCn2cccn2)CC1=O (stereo not drawn) | 10.1%
COc1ccc(C)cc1-n1cnnc1CC1CCNCC1 | -11.4%
CC(=O)NCCC1CCN(c2nc(C(C)(C)C)nc3c2cnn3C)CC1 | -0.891%
Cc1ccccc1S(=O)(=O)N1CCc2c(ncnc2N(C)C)C1 | -16.6%
CCn1cc(CN2CCCC3(CCC(=O)N(CCC(C)C)C3)C2)cn1 (stereo not drawn) | -4.73%
CN(C(=O)c1cccc(NCc2cccs2)c1)C(C1CC1)C1CC1 | 8.41%
CCCN1CCC(NC(=O)c2csc(C)c2C)CC1 | -137%
CC(Nc1ncnc2c1CCNC2)c1ccc(C(C)(C)C)cc1 (stereo not drawn) | 28%
Cc1ccc(-c2cn[nH]c2C2CCCN(c3ccnc(C)n3)C2)cc1 (stereo not drawn) | -1.78%
C[C@@H]1CN(C(=O)CCCN2CCOCC2)CC[C@@]1(O)C1CCC1 | -2.95%
c1ccc(Oc2cccc(OC34CCCN(CC3)C4)c2)cc1 (stereo not drawn) | 0.681%
Cc1cnc(NCC(C)(C)N2CCOCC2)nc1 | 5.68%
CNc1cc(C(=O)N2CCCCC2CCn2ccnc2C)ccn1 (stereo not drawn) | 1.85%
N#Cc1cc2c(nc1SCc1cc(O)nc(O)n1)CCCCC2 | 4.97%
c1cnn(CC2CN(Cc3csc(C4CCCCC4)n3)CCO2)c1 (stereo not drawn) | -6.37%

SMILES | cytotoxicity at 10 µM
N#Cc1cccc(CN2CCN(Cc3cscn3)CC2)c1 | 1.16%
Clc1ccc2cccnc2c1CN1CCCC1Cn1cncn1 (stereo not drawn) | 3.91%
Cc1cc(CN2CCCC2c2noc(C3CC3)n2)c2ccccc2n1 (stereo not drawn) | 49.5%
CC(C)c1ncc2c(n1)CN(Cc1nc(-c3cccs3)no1)CC2 | -7.91%
Cc1csc(NC(=O)CN2CCC(c3ccnn3CCO)CC2)n1 | 5.03%
CC(=O)N1CCCN(CC(C)(O)c2cccc(C(F)(F)F)c2)CC1 (stereo not drawn) | -10.3%
CN(CC(=O)NC(Cc1ccsc1)c1cccnc1)Cc1cccnc1 (stereo not drawn) | -4.04%
CC(C)NC(=O)[C@@H]1CC[C@@H]2[C@@H](CCN2Cc2cn(C)c3ccccc23)O1 | 9.49%
COc1cccc(CN2CCC3(CC2)CCN(c2ncc(C)cn2)C3)c1 | -3.55%
Cc1nc(CN2CCC3(CCN(C(=O)c4ccoc4C)CC3)C2)cs1 | -5.19%
COc1cccc(-c2noc(C3CCN(Cc4ccc(C)cc4)C3)n2)c1 (stereo not drawn) | -5.89%
O=C(c1ccc(F)cc1)N1CC[C@H]2[C@H]1CCN2CC1CCOCC1 | -76.4%
CC(C)OCc1ncn2c1CN(CC1CC1)CCC2 | -68.9%
Cc1noc(C)c1CN1CCC2(CC1)NC(=O)CC2c1ccccc1 (stereo not drawn) | -109%
Cc1cccc(CN2CCC3(CCCN(Cc4cnn(C)c4)C3)C2)n1 (stereo not drawn) | -113%
Cc1ccsc1CN1CCn2c(COc3cccnc3)cnc2C1C (stereo not drawn) | -99.4%
Cn1cc(CN2CCCC23CCN(C(=O)c2cccn2C)CC3)cn1 | 2.88%
Cc1ccc(CN2C[C@@H]3C[C@H](C(=O)Nc4cccnc4)[C@H](C2)O3)cc1 | -83.8%
CC1(C)CC(n2cc3nc(N4CCCC4)[nH]cc-3c2=O)CC(C)(C)N1 | 9.46%
CC1(C)[C@@H]2CC=C(CN3CCCn4nc(C(=O)O)cc4C3)[C@H]1C2 | -40.8%
